Measured values reported in article PMC8911105 (Journal of Pharmaceutical Investigation, 2022).
Like-named read-outs stand apart in the source and are kept apart here.

Key:
[1] = Basal level of endogenous ergothioneine in plasma, urine and tissues; type: in vivo, rat; details: for Decrease in Kp of basal endogenous ergothioneine after 1,25(OH)2D3 pretreatment: treated vs control
Outline: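 Rats got 1,25(OH)2D3 2.56 nmol/kg/day for four days, with no ergothioneine given. Tail-vein blood (0.3 mL) was drawn 30 min before each dose and at the same time on days 5–6. Urine was collected over 24 h from day 5 to 6, and seven tissues were taken on day 6. LC-MS/MS was run with a 2–10,000 ng/mL calibration (LLOQ 2 ng/mL). n = 5 control, 6 treated; means ± SD; unpaired two-tailed t-test.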

[2] = type: in vivo, rat
Outline: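 After four days of 1,25(OH)2D3 pretreatment, rats under ip Zoletil/Rompun (20 mg/kg) had femoral vein and artery cannulated. Aqueous ergothioneine (2 mg/mL) was given at 2 mg/kg IV. Plasma was sampled 0–1,440 min with heparinized-saline replacement. Plasma and urine were diluted 50- and 100-fold with 1% BSA for LC-MS/MS. AUC, CL, Vss and MRT came from non-compartmental analysis. Kp fold change was exogenous over basal Kp.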

[3] = humans; oral administration; ref Cheah et al. [2017]; cited from earlier work
[4] = mice; oral administration; ref Kato et al. [2010]; cited from earlier work
rat OCTN1 (rOCTN1) = assay: RT-qPCR of rOCTN1 mRNA expression in organs of 1,25; type: in vivo; details: for Decrease in rOCTN1 mRNA expression level compared to control rats: 2.56 nmol/kg/day i.p. for four days, normalized to GAPDH
[5] = Body weight of rats during 1,25; type: in vivo, rat; details: after pretreatment with 1,25(OH)2D3 2.56 nmol/kg/day for four days
[6] = brain, 1,25(OH)2D3-treated rats
[7] = heart, 1,25(OH)2D3-treated rats
[8] = kidney, 1,25(OH)2D3-treated rats
[9] = muscle, 1,25(OH)2D3-treated rats
[10] = spleen, 1,25(OH)2D3-treated rats
[11] = 2 mg/kg IV, 1,25(OH)2D3-treated rats

C[N+](C)(C)[C@@H](Cc1c[nH]c(=S)[nH]1)C(=O)[O-] [ergothioneine, l-ergothioneine]
Cumulative amount of ergothioneine excreted in urine for 24 h (basal, endogenous) ([1]; 1,25(OH)2D3-treated group): 1880 ng
Basal plasma level of endogenous ergothioneine compared with control ([1]; 1,25(OH)2D3-treated group, third day to sixth day of pretreatment): significantly increased
Tissue partition coefficient (Kp), basal endogenous ergothioneine [1, 6]: 1.587 ± 0.929
Tissue partition coefficient (Kp), basal endogenous ergothioneine ([1]; brain, control rats): 3.585 ± 0.447
Cumulative amount of ergothioneine excreted in urine for 24 h (basal, endogenous) ([1]; control group): 3858 ng
Tissue partition coefficient (Kp), basal endogenous ergothioneine [1, 7]: 22.25 ± 15.27
Tissue partition coefficient (Kp), basal endogenous ergothioneine ([1]; heart, control rats): 34.59 ± 7.01
Tissue partition coefficient (Kp), basal endogenous ergothioneine [1, 8]: 20.56 ± 11.88
Tissue partition coefficient (Kp), basal endogenous ergothioneine ([1]; kidney, control rats): 60.85 ± 10.93
Decrease in Kp of basal endogenous ergothioneine after 1,25(OH)2D3 pretreatment ([1]; kidneys): 66.2%
Tissue partition coefficient (Kp), basal endogenous ergothioneine ([1]; liver, 1,25(OH)2D3-treated rats (n = 6)): 106.7 ± 62.3
Tissue partition coefficient (Kp), basal endogenous ergothioneine ([1]; liver, control rats (n = 5)): 224.4 ± 53.9
Decrease in Kp of basal endogenous ergothioneine after 1,25(OH)2D3 pretreatment ([1]; liver): 52.4%
Tissue partition coefficient (Kp), basal endogenous ergothioneine ([1]; lung, 1,25(OH)2D3-treated rats): 17.75 ± 11.47
Tissue partition coefficient (Kp), basal endogenous ergothioneine ([1]; lung, control rats): 30.67 ± 6.68
Tissue partition coefficient (Kp), basal endogenous ergothioneine [1, 9]: 4.471 ± 3.279
Tissue partition coefficient (Kp), basal endogenous ergothioneine ([1]; muscle, control rats): 8.385 ± 1.141
Decrease in Kp of basal endogenous ergothioneine after 1,25(OH)2D3 pretreatment ([1]; muscle): 46.7%
Tissue partition coefficient (Kp), basal endogenous ergothioneine [1, 10]: 15.22 ± 7.87
Tissue partition coefficient (Kp), basal endogenous ergothioneine ([1]; spleen, control rats): 42.50 ± 14.19
Decrease in Kp of basal endogenous ergothioneine after 1,25(OH)2D3 pretreatment ([1]; spleen): 64.2%
CL [2, 11]: 1.894 ± 0.733 mL/min/kg
MRT [2, 11]: 33.50 ± 20.07 h
Urinary recovery of ergothioneine within 24 h [2, 11]: 1.08%
Vss [2, 11]: 3.298 ± 0.959 L/kg
AUC∞ ([2]; 2 mg/kg IV, 1,25(OH)2D3-treated rats (n = 6)): 1198 ± 457 µg·min/mL
CL ([2]; 2 mg/kg IV, control rats): 3.729 ± 1.734 mL/min/kg
MRT ([2]; 2 mg/kg IV, control rats): 27.11 ± 17.31 h
Urinary recovery of ergothioneine within 24 h ([2]; 2 mg/kg IV, control rats): 3.89%
Vss ([2]; 2 mg/kg IV, control rats): 4.82 ± 1.291 L/kg
AUC∞ ([2]; 2 mg/kg IV, control rats (n = 7)): 647.5 ± 327.5 µg·min/mL
Decrease in total clearance in 1,25(OH)2D3-treated rats ([2]; 2 mg/kg IV, treated vs control): 49%
Increase in AUC∞ in 1,25(OH)2D3-treated rats ([2]; 2 mg/kg IV, treated vs control): 85%
Tissue partition coefficient (Kp), IV exogenous ergothioneine [2, 6]: 2.909 ± 0.448
Tissue partition coefficient (Kp), IV exogenous ergothioneine ([2]; brain, control rats): 4.799 ± 1.199
Tissue partition coefficient (Kp), IV exogenous ergothioneine [2, 7]: 39.88 ± 10.04
Tissue partition coefficient (Kp), IV exogenous ergothioneine ([2]; heart, control rats): 81.04 ± 37.23
Fold change of Kp (exogenous versus endogenous basal) ([2]; kidney, 1,25(OH)2D3-treated group): 3.70 fold
Tissue partition coefficient (Kp), IV exogenous ergothioneine [2, 8]: 76.12 ± 47.89
Fold change of Kp (exogenous versus endogenous basal) ([2]; kidney, control group): 3.13 fold
Tissue partition coefficient (Kp), IV exogenous ergothioneine ([2]; kidney, control rats): 190.7 ± 59.4
Tissue partition coefficient (Kp), IV exogenous ergothioneine ([2]; liver, 1,25(OH)2D3-treated rats (n = 6), 24 h after 2 mg/kg IV): 237.3 ± 82.8
Tissue partition coefficient (Kp), IV exogenous ergothioneine ([2]; liver, control rats (n = 5), 24 h after 2 mg/kg IV): 407.8 ± 113.9
Tissue partition coefficient (Kp), IV exogenous ergothioneine ([2]; lung, 1,25(OH)2D3-treated rats): 38.61 ± 8.48
Tissue partition coefficient (Kp), IV exogenous ergothioneine ([2]; lung, control rats): 57.37 ± 14.60
Tissue partition coefficient (Kp), IV exogenous ergothioneine [2, 9]: 10.25 ± 3.90
Tissue partition coefficient (Kp), IV exogenous ergothioneine ([2]; muscle, control rats): 19.43 ± 8.95
Tissue partition coefficient (Kp), IV exogenous ergothioneine [2, 10]: 21.89 ± 2.34
Tissue partition coefficient (Kp), IV exogenous ergothioneine ([2]; spleen, control rats): 70.56 ± 17.46
Urinary recovery of ergothioneine [3]: < 4%
Urinary recovery of ergothioneine [4]: < 4%

C=C1/C(=C\C=C2/CCC[C@]3(C)[C@@H]([C@H](C)CCCC(C)(C)O)CC[C@@H]23)C[C@@H](O)C[C@@H]1O [1,25(OH)2D3, 1α,25-dihydroxyvitamin D3]
Decrease in rOCTN1 mRNA expression level compared to control rats (rat OCTN1 (rOCTN1); brain): 27%
Decrease in rOCTN1 mRNA expression level compared to control rats (rat OCTN1 (rOCTN1); kidney): 77%
Change in rOCTN1 mRNA levels (rat OCTN1 (rOCTN1); other tissues, such as the liver, spleen, and heart): no significant changes
Weight gain compared with control rats [5]: significantly lower
